HKDC1 activator: HKDC1 (human) hexokinase activation; Q2TB90; recombinant HKDC1, G6PDH/diaphorase resazurin fluorescence; hits give low values; activity change, negative = activation, % at 20 µM; 0.056% of 340,000 active; AID 493187;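 active = activation of 40% or more at 20 µM, a change of -40% or lower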
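Signal: coupled resazurin-to-resorufin fluorescence, Ex 525/Em 613 nm. Test system: in-house human HKDC1 enzyme, G6PDH and diaphorase coupling enzymes. Quantity: HKDC1 5 µg/mL. Timing: 90 min reaction at room temperature, dark.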
Hits are given with their value; 0 = inactive. The list is a sample of the results.

SMILES	HKDC1 activator
COc1ccccc1N(C)S(=O)(=O)c1ccc(Cl)c(C(=O)NCC2(N(C)C)CCCCC2)c1	0
O=C(CSc1n[nH]c(=O)[nH]c1=O)Nc1ccc2c(c1)C(=O)c1ccccc1C2=O	0
Cc1c(N=C2C=CC(=O)c3ccccc32)c(=O)n(-c2ccccc2)n1C	0
NC1=C(Cl)C(=O)c2ccc(S(N)(=O)=O)cc2C1=O	-133.9
CC1=NOC(=O)/C1=C\c1ccc(-c2ccc(Br)cc2)o1	0
Cc1ccc(-c2ccc(/C=C3\C(=O)ON=C3c3ccccc3)o2)c([N+](=O)[O-])c1	0
CCN(CC)c1ccc(NC(=O)c2ccccc2Br)cc1S(=O)(=O)Nc1ccccc1OC	-43.5
Oc1ccc(O)c(Cc2nc3ccccc3[nH]2)c1	0
COc1ccc(NC(=O)CSc2ccc(-c3ccco3)nn2)cc1OC	0
CC(=NNC(=S)N1CCCCC1)c1cccc(C)n1	-40.4
Cc1onc(-c2ccccc2)c1C(=O)NC(=S)NNC(=O)c1ccccc1O	-44.5
NC(=O)C1CCN(C2=C(Cl)C(=O)c3ccccc3C2=O)CC1	0
N#CC(C#N)=Cc1cc2ccccc2nc1N1CCCCC1	0
O=C(O)c1ccccc1N=Nc1c(O)[nH]c2ccc([N+](=O)[O-])cc12	0
CC(C)(C=O)C1=CC(=O)c2ccccc2C1=O	0
Cc1ccc2c(c1C)NC(C(=O)O)C1CC=CC21 (stereo unspecified)	0
Cc1ccc(-n2c3nc(=O)[nH]c(=O)c-3cc3cc([N+](=O)[O-])ccc32)cc1C	0
CCc1nc2c(c(=O)c3ccccc3n2C)c(=O)n1-c1ccc(F)cc1	0
COc1cccc(/C=N/Nc2ccc([N+](=O)[O-])cn2)c1O	0
O=C1/C(=C\c2ccc(-c3ccccc3[N+](=O)[O-])o2)C(c2ccccc2)=NN1c1ccccc1	0
O=C1NN(c2ccccc2)C(=O)/C1=C/c1ccc(Sc2ccc(Cl)cc2)o1	0
CCN=C1NN=C(c2ccc(C)cc2)CS1	-64.0
COc1cc2c(cc1OC)C(c1cc(Br)ccc1F)N(C(=O)CCl)CC2 (stereo unspecified)	0
COc1ccc(CN2CCn3nc(C(=O)NC(C)C)cc3C2=O)cc1	-74.6
CCOC(=O)c1cc(-c2ccc(/C=C3/C(=O)N(c4ccc(C(=O)O)cc4)N=C3C)o2)ccc1Cl	0
CN1CCN(C2=C(Cl)C(=O)c3ccccc3C2=O)CC1	0
CNCc1ccccc1Sc1cc(O)ccc1O	0
CCCCCCCCCC(=O)NNC(=O)c1c(O)c2ccccc2n(CC)c1=O	-40.8

Source: PubChem BioAssay
